# Screening results (PubChem BioAssay)
# m5-HT2A agonist: agonists of mouse serotonin 5-HT2A receptor (HTR2A). P35363. AID 624169. activation, % at 7.6 µM. 360,000 tested, 0.66% active. CHO-K1 mHTR2A beta-arrestin complementation, luminescence; percent of 30 µM serotonin response;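 active means activation above a run cutoff, the mean activation of all tested compounds plus 3 SD, cut at about 14% in these data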
# Target sequence (P35363 whole entry, looked up): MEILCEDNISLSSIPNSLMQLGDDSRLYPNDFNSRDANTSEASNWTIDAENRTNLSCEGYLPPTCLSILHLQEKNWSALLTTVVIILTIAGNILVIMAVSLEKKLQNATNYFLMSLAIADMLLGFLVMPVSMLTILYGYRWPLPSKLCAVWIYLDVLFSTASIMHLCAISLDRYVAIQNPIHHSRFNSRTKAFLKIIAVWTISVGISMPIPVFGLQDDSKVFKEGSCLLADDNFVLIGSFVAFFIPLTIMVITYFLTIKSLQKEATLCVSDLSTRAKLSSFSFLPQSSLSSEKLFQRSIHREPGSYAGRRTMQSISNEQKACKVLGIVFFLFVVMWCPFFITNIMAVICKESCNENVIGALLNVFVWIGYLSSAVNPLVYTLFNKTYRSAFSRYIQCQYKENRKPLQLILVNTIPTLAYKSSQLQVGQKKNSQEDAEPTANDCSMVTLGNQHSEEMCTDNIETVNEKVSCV
# M1 ag: agonists of human M1 muscarinic receptor | CHO-K1 hM1, Fluo-8 calcium fluorescence, agonist mode; 0% DMSO, 100% acetylcholine EC100 | 360,000 tested, 0.33% active | AID 588814 | activation, % at 3 µM | P11229;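 active means activation above the run's mean compound activation plus 3 SD, cut at about 16% in these data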;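 further: peak over basal fluorescence ratio within a 140 s kinetic read after compound addition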
# TAAR1 agonist: agonists of human TAAR1 | 360,000 tested, 0.99% active | AID 624467 | Q96RJ0 | activation, % at 3 µM | CHO RD-HGA16 TAAR1, Fluo-8 calcium fluorescence; vehicle wells 0%, saturating PEA agonist 100%;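 active means activation above the mean activation of all test compounds in the run plus 3 SD, cut at about 38% in these data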
#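 Repeats: no replicates (n 1) | Material: CHO-derived RD-HGA16 cells with stable Gα16 and human TAAR1 | Technique: Kinetic Fluo-8 calcium fluorescence | Schedule: 17-24 h seeding, 75 min 37 °C dye, 30 min RT | Evaluation: % activation from peak over basal fluorescence ratio, DMSO-to-PEA scaled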
# CHRM1 PAM: positive allosteric modulators of human M1 muscarinic receptor. activation, % at 3 µM. P11229. CHO-K1 hM1, Fluo-8 calcium fluorescence, ACh EC20; 0% = ACh EC20, 100% = maximal ACh. 360,000 tested, 0.088% active; in the data active means activation above about 19%, passing the limit was not always enough
# M1 antag: blocks human M1 muscarinic receptor; P11229; CHO-K1 hM1, Fluo-8 calcium fluorescence, ACh EC80 antagonist; inhibition, % at 3 µM; 360,000 tested, 1.3% active;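 active means percent inhibition above its own plate's cutoff, namely the mean of that plate's compound wells plus 3 SD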;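 further: peak over basal fluorescence ratio during 140 s after agonist addition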
# TAAR1 antagonist: antagonists of human TAAR1 | CHO RD-HGA16 TAAR1, Fluo-8 calcium fluorescence, antagonist | AID 624466 | Q96RJ0 | inhibition, % at 3 µM | 360,000 tested, 1.5% active;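 active means inhibition above a per-plate cutoff, the mean inhibition of test compounds on that plate plus 3 SD, cut at about 49% in these data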
#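 Assay system: RD-HGA16 CHO cells with stable hTAAR1 and Gα16 / Reagent: EC80 β-phenethylamine stimulus / Doses: 3 µM, single point / Timing: dye loading 75 min at 37 °C, then 30 min room temperature / Measured by: Fluo-8 intracellular calcium dye fluorescence, real-time kinetic reads / Controls: vehicle wells and EC80 agonist wells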
# TAAR1 ag confirm: confirmation of human TAAR1 agonists; AID 651783; 2,400 tested, 82% active; activation, % at 3 µM; CHO RD-HGA16 TAAR1, Fluo-8 calcium fluorescence; scaled: DMSO 0%, maximal phenethylamine 100%; shares compounds with TAAR1 agonist;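 active means activation above a cutoff set at the run's mean compound activation plus 3 SD, cut at about 39% in these data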
# Ga16 ag counter: counter-screen for TAAR1 agonists: nonselective agonists in parental cells. shares compounds with TAAR1 agonist. CHO-Ga16 parental, Fluo-8 calcium fluorescence; normalized to maximal ATP response, DMSO zero. activation, % at 3 µM. 2,400 tested, 50% active. AID 651787;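 active means activation above the run cutoff, the mean activation over all tested wells plus 3 SD, cut at about 12% in these data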
# TAAR1 desensitize: TAAR1 response desensitization, agonist counter-screen. inhibition, % at 3 µM. 2,400 tested, 46% active. shares compounds with TAAR1 agonist. CHO RD-HGA16 hTAAR1, Fluo-8 calcium, beta-PEA response inhibition;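 active means inhibition above the run cutoff, the mean inhibition of all test compounds plus 3 SD, cut at about 49% in these data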;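 further: beta-PEA stimulus applied at its EC80; loss of beta-PEA calcium signal after compound pretreatment read as receptor desensitization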
# Ga16 antag count: nonselective Ga16 antagonism, counter-screen; shares compounds with TAAR1 agonist; 2,400 tested, 39% active; inhibition, % at 3 µM; CHO-Ga16 ATP-induced calcium, Fluo-8 fluorescence;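 active means inhibition above the plate's mean compound inhibition plus 3 SD, computed per plate, cut at about 22% in these data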
# Hits are given with their value; – = inactive; · = no result given. Hits are enriched below; roughly 3.9% of the tested compounds scored in any of these assays.
SMILES,m5-HT2A agonist,M1 ag,TAAR1 agonist,CHRM1 PAM,M1 antag,TAAR1 antagonist,TAAR1 ag confirm,Ga16 ag counter,TAAR1 desensitize,Ga16 antag count
O=C(COC(=O)C1CC2C=CC1C2)Nc1cccc(S(=O)(=O)N2CCCCC2)c1 (configuration not stated),–,–,–,–,–,–,·,·,·,·
COc1cccc(CN2CCNC(=O)C2CC(=O)N2CCOc3ccccc3C2)c1OC (configuration not stated),–,–,66,–,–,–,73,–,–,–
c1cnc(N2CCSCC2)nc1,–,–,–,–,–,–,·,·,·,·
Cc1cccc(NC(=S)NC(=O)Cc2ccccc2)c1C,–,16.9,82.0,–,–,65.0,77.3,54.5,–,31.8
Cc1ccc(NS(=O)(=O)c2ccc(C(=O)NCC(c3ccco3)N3CCCCC3)cc2)cc1 (configuration not stated),–,–,91,–,–,63,73,33,–,28
Cc1ccc(-n2nnc3c(=O)n(Cc4cc(C)ccc4C)cnc32)cc1,–,–,43,–,–,95,71,35,87,53
O=C(CN(c1ccc(Cl)c(Cl)c1)S(=O)(=O)c1ccccc1)N1CCc2ccccc2C1,–,–,58,–,–,–,76,–,–,–
Cc1ccccc1NC(=S)NCCc1ccccc1,–,–,48.7,–,–,–,81.7,–,–,–
Cc1ccc(-n2nc3c(=O)n(CC(=O)NCCc4ccccc4C)nc(C)c3c2C)cc1,–,–,·,–,–,·,·,–,·,–
COc1ccccc1CN1C[C@@H]2C[C@@H](c3[nH]c4c(C)cccc4c3C)N3CCC[C@@]23C1=O,–,–,–,–,–,–,·,·,·,·
O=S(=O)(Nc1cccnc1)c1ccc(C2CCCCC2)cc1,–,–,56,–,27,–,71,28,–,31
CCCCc1ccc(NC(=O)C2CCN(S(C)(=O)=O)CC2)cc1,–,–,57,–,–,–,–,–,–,–
COc1ccccc1CC(=O)NCCCc1ccccc1,–,–,–,–,–,–,·,·,·,·
COc1ccc(S(=O)(=O)n2nc(OC(=O)c3ccccc3)cc2N)cc1,–,–,57.1,–,–,–,51.2,13.4,–,–
CC1(C)CC(=O)C=C(C#CC2CC2)C1,·,·,–,·,·,–,·,·,·,·
CCOc1ccc(OCC(=O)Nc2cc(Cl)ccc2-n2cncn2)cc1,–,–,–,–,–,–,·,·,·,·
CCCSc1ccc(C(=O)Nc2ccc(F)cc2F)cn1,–,–,67,–,–,–,–,–,–,–
CCCCn1c(N)c(N(CC(C)C)C(=O)C2=NN(c3ccccc3)C(=O)CC2)c(=O)[nH]c1=O,–,–,–,–,–,–,·,·,·,·
CC(C)(C)c1cc(NC(=O)Nc2ccc(Cl)cc2Cl)no1,–,–,–,–,–,–,·,·,·,·
CCCCNC(=O)C1(C)CCN1C(=O)c1csnn1 (configuration not stated),–,–,–,–,–,–,·,·,·,·
Cc1cccn2c(CN3CCNC(=O)CC3)c(C(=O)N(C)CCc3ccccc3)nc12,–,–,–,–,–,–,·,·,·,·
COc1cccc(CCN2C(=O)CCC3=C2CCC3=O)c1,–,–,·,–,–,·,·,·,·,·
COc1ccc(C2C3=C(Nc4ncnn42)c2ccccc2CCC3)cc1 (configuration not stated),–,–,–,–,–,–,·,·,·,·
CC(OC(=O)c1cccc(-n2cnnn2)c1)c1nc2ccccc2c(=O)[nH]1 (configuration not stated),–,–,–,–,–,–,·,·,·,·
COc1cc2ccc(C(=O)O)cc2cc1OC,–,–,–,–,–,–,·,·,·,·
SMILES,m5-HT2A agonist,M1 ag,TAAR1 agonist,CHRM1 PAM,M1 antag,TAAR1 antagonist,TAAR1 ag confirm,Ga16 ag counter,TAAR1 desensitize,Ga16 antag count
Cc1cccc(NC(=O)CSc2nnc(-c3cc(C)[nH]n3)n2N)c1,·,·,–,·,·,–,·,·,·,·
COc1cc(CNCCc2ccccc2)cc(Br)c1OCC(=O)Nc1ccccc1C,–,–,88,–,–,59,92,21,76,34
COC(=O)CCCCCCCCC(=O)Nc1nc2ccccc2s1,–,–,50,–,–,–,76,37,–,–
Cc1cc(Cl)nc(Cl)c1C(=O)NCCc1ccccc1,–,–,·,–,–,·,·,–,·,–
NC(CCc1ccccc1)c1csc(Nc2ccc(C(F)(F)F)cn2)n1 (configuration not stated),–,–,56,–,–,–,40,25,–,36
CC(C)c1ccc(NC(=O)[C@@H](C)NC(=O)[C@@H]2Cc3ccccc3CN2)cc1,–,–,77.6,–,37.4,–,–,12.4,–,–
Cc1ccc2c(c1)/C(=N/OS(=O)(=O)c1ccccc1)CCS2,–,–,–,–,–,–,·,·,·,·
CCN(CC(=O)NCc1cccs1)CC(=O)Nc1c(Cl)ccc(C)c1Cl,–,–,–,–,–,–,·,·,·,·
CCCNC(=O)C(Cc1ccccc1)NC(=O)c1ccc(-c2ccccc2)cc1 (configuration not stated),–,–,–,–,–,–,·,·,·,·
CC1(C)CC(=O)C(C(C2=C(O)CC(C)(C)CC2=O)c2ccc(Br)s2)C(=O)C1 (configuration not stated),–,–,51,–,–,–,–,34,–,27
CCOC(=O)c1ccc(NC(=S)N2CCSC2c2ccc(Cl)cc2)cc1 (configuration not stated),–,34,123,–,45,105,136,94,106,80
COc1ccc(N2C(=O)CN(Cc3ccc(OC)c(OC)c3)C2=S)cc1,–,–,154,–,–,–,–,–,–,–
COC(=O)C1=C(C)N(Cc2cccc(C(F)(F)F)c2)C(=NCC2CC2)NC1c1cccc(C(F)(F)F)c1 (configuration not stated),·,·,50.4,·,·,55.8,52.9,25.8,54.4,44.0
